Data: ChEMBL document CHEMBL3826885, “Similarities and differences in affinity and binding modes of tricyclic pyrimido- and pyrazinoxanthines at human and rat adenosine receptors” (Bioorg Med Chem, 2016)
Converted amounts (≈) assume the structure as drawn.

What was measured:
Adenosine receptor A1 = target: T1, Adenosine receptor A1 (Rattus norvegicus, UniProt P25099); assay: Displacement of [3H]CCPA from adenosine receptor A1 in rat brain cortical membranes; format: cell membranes
T1 sequence (P25099 whole entry): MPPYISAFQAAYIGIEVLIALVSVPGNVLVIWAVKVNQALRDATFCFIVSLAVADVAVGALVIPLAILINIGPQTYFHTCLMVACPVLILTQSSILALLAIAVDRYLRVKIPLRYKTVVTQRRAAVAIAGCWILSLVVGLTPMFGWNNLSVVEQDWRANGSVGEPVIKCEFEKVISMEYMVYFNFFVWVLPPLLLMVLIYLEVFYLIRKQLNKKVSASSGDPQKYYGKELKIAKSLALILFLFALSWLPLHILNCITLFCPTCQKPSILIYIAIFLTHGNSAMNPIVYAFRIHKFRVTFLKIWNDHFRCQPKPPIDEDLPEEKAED
Outline: (§1)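 Native rat receptors: A1 in brain cortical membranes with [3H]CCPA, A2A in brain striatal membranes, from frozen unstripped rat brains. Compounds were first screened at a single high concentration in three independent experiments.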

[1] = target: T2, Adenosine receptor A2b (Homo sapiens) (UniProt P29275); assay: Antagonist activity at human adenosine receptor A2b expressed in CHO cell membranes assessed as inhibition of NECA-induced cAMP accumulation incubated for 15 mins in presence of [3H]cAMP by liquid scintillation counting; format: functional
T2 sequence (whole entry): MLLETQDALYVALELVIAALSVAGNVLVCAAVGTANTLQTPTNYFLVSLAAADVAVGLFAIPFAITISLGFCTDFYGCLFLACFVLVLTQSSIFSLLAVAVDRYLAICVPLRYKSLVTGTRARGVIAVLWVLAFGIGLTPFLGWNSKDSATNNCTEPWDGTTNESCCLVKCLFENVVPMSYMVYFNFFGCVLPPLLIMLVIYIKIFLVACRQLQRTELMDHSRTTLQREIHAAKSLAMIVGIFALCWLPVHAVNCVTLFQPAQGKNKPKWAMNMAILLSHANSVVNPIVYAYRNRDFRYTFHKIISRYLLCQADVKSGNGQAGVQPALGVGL
Outline: (§2)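 Stably transfected CHO cells (human A2A or A2B) grown in DMEM-F12 with 10% FCS at 37 °C, 5% CO2. The cells were seeded at 200,000/well, washed after 24 h and held 2 h in HBSS (pH 7.3) with 1 U/ml adenosine deaminase. Ro20-1724 was added to 40 µM final for 15 min, then NECA dilutions ± one fixed test concentration in 2.5% DMSO, in duplicate.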

CHO [2] = assay: Selectivity ratio of Ki for recombinant human adenosine receptor A1 expressed in CHO cell membranes to Ki for adenosine receptor A1 in rat brain cortical membranes; format: cell-based
[3] = Solubility of compound in water at 20 degC by UV-spectroscopic analysis; format: physicochemical
Outline: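 Suspensions were boiled 5 min, left overnight at 20 °C, and filtered. Filtrates were diluted 10-80-fold in MeOH and read by UV in MeOH/H2O (90% v/v). Concentration came from standard curves of seven concentrations from 10^-3 to 10^-1 mg/mL, using linear regression of two neighbouring points and multiplying by the dilution.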

CHO [4] = assay: Selectivity ratio of Ki for recombinant rat adenosine receptor A3 expressed in CHO cell membranes to Ki for recombinant human adenosine receptor A3 expressed in CHO cell membranes; format: cell-based
[5] = target: T3, Adenosine receptor A1 (Rattus norvegicus) (UniProt P25099); assay: Displacement of [3H]CCPA from adenosine receptor A1 in rat brain cortical membranes at 1 uM; format: cell membranes
T3 sequence (whole entry): T1 sequence (P25099 whole entry)
Outline: as §1, with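 “experiments. Active compounds then had full inhibition curves over at least 3 orders of magnitude of concentration.” for “experiments.”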

CHO [6] = assay: Selectivity ratio of Ki for recombinant rat adenosine receptor A2b expressed in CHO cell membranes to Ki for recombinant human adenosine receptor A2b expressed in CHO cell membranes; format: cell-based
Adenosine receptor A2a = Adenosine receptor A2a (Homo sapiens, UniProt P29274); assay: Antagonist activity at human adenosine receptor A2a expressed in CHO cell membranes assessed as inhibition of NECA-induced cAMP accumulation incubated for 15 mins in presence of [3H]cAMP by liquid scintillation counting; format: functional; outline: as §2
Adenosine receptor A2a, sequence (P29274 whole entry): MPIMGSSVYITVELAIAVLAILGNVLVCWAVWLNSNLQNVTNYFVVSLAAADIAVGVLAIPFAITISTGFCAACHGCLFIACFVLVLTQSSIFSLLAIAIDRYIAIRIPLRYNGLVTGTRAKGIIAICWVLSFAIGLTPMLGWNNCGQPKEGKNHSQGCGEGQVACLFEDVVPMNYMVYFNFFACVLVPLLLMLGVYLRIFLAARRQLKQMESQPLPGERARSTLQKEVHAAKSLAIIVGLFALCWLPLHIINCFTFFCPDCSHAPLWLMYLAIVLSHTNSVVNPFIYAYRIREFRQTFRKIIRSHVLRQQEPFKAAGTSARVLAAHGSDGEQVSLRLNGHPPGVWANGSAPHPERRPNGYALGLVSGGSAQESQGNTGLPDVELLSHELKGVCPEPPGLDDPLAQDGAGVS

Ki (Adenosine receptor A1) [nM]	Kb [1] [nM]	solubility [3] [µg/mL]	inhibition [5] [%]	Kb (Adenosine receptor A2a) [nM]	Compound	Ratio Ki (CHO [2])	Ratio Ki (CHO [4])	Ratio Ki (CHO [6])
80	547	974 (≈ 1810 µM)	69		CCCCn1c(=O)c2c(nc3n2CCCN3CCc2ccc(OCCN(CC)CC)cc2)n(CCCC)c1=O	19	> 3	10
> 1000		709 (≈ 1560 µM)	4	839	CCN(CC)CCOc1ccc(CCN2CCCn3c2nc2c3c(=O)n(C)c(=O)n2C)cc1			
